pIC50: −log10 of the molar value.
Tests used:
[1] = tested on: UACC-62; experiment: Antitumor activity against human UACC62 cells after 48 hrs by SRB assay; format: functional, cell-based; settings: UACC-62, 48 h
Procedure, shortened: (§1)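 Human tumor lines in medium with 5% FBS and gentamicin, exposed in 96-well plates to four concentrations given in DMSO for 48 h at 37 °C, 5% CO₂. Cells fixed with trichloroacetic acid (added as 50% solution) for 30 min at 4 °C, washed, dried, stained with sulphorhodamine B. Protein content read at 540 nm.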

[2] = tested on: MCF7; experiment: Antitumor activity against human MCF7 cells after 48 hrs by SRB assay; format: functional, cell-based; settings: MCF7, 48 h; procedure, shortened: as §1
[3] = Antitumor activity against human NCI/ADR cells after 48 hrs by SRB assay; format: functional, cell-based; settings: NCI/ADR-RES; procedure, shortened: as §1
[4] = Antitumor activity against human 786-O cells after 48 hrs by SRB assay; format: functional, cell-based; settings: 786-0, 48 h; procedure, shortened: as §1
[5] = tested on: NCI-H460; experiment: Antitumor activity against human NCI-H460 cells after 48 hrs by SRB assay; format: functional, cell-based; settings: NCI-H460, 48 h; procedure, shortened: as §1
[6] = tested on: K562; experiment: Antitumor activity against human K562 cells after 48 hrs by SRB assay; format: functional, cell-based; settings: K562, 48 h; procedure, shortened: as §1
[7] = tested on: PC-3; experiment: Antitumor activity against human PC3 cells after 48 hrs by SRB assay; format: functional, cell-based; settings: PC-3, 48 h; procedure, shortened: as §1
[8] = tested on: OVCAR-3; experiment: Antitumor activity against human OVCAR-3 cells after 48 hrs by SRB assay; format: functional, cell-based; settings: OVCAR-3, 48 h; procedure, shortened: as §1
[9] = tested on: HT-29; experiment: Antitumor activity against human HT-29 cells after 48 hrs by SRB assay; format: functional, cell-based; settings: HT-29, 48 h; procedure, shortened: as §1
[10] = tested on: B16-F10; experiment: Antiproliferative activity against mouse B16F10 cells after 24 hrs by MTT assay; format: functional, cell-based; settings: B16-F10, 24 h
Procedure, shortened: (§2)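 Murine tumor cells grown to confluence, then exposed for 24 h to a range of concentrations diluted in Miglyol 810, with a Miglyol-only diluent control. MTT (5 mg/ml stock) added for 3 h at 37 °C, 5% CO₂. Plates centrifuged, supernatant removed, formazan dissolved in DMSO, absorbance read at 540 nm.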

[11] = tested on: L1210; experiment: Antiproliferative activity against mouse L1210 cells after 24 hrs by MTT assay; format: functional, cell-based; settings: L1210, 24 h; procedure, shortened: as §2
[12] = Antiproliferative activity against mouse macrophages after 24 hrs by MTT assay; format: cell-based; settings: Macrophage
Procedure, shortened: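 Peritoneal macrophages lavaged from anesthetized normal Balb-C mice with heparinized saline. Cells pelleted, resuspended in RPMI-1640 with 10% FBS at 10⁶/ml, plated, and exposed for 24 h to compound dilutions in Miglyol 810, with a diluent control. MTT (5 mg/ml stock) for 3 h at 37 °C, formazan dissolved in DMSO, read at 540 nm.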

[13] = Toxicity in Swiss albino mouse for 14 days; format: organism-based; settings: in vivo
Procedure, shortened: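 Male albino Swiss mice (~25 g; 20 animals split equally into treated and control groups), acclimatised at least 7 days and fasted 12 h. Single intraperitoneal dose of 1, 2.5 or 5 g/kg body weight. Deaths and signs of toxicity observed for at least 14 days. LD50 by Litchfield and Wilcoxon's method; OECD425 protocol.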

Row | Compound | pIC50 [2] | pIC50 [5] | pIC50 [6] | pIC50 [7] | pIC50 [8] | pIC50 [9] | pIC50 [1] | pIC50 [3] | pIC50 [4] | pIC50 [10] | pIC50 [11] | pIC50 [12] | LD50 at 336 h [13]
1 | COc1cc(/C=C/C(=O)/C=C/c2ccc(OCC=C(C)C)c(OC)c2)ccc1OCC=C(C)C | 4.74 | 4.47 | 5.32 | 4.22 | 4.52 | 5.39 | 4.51 | 5.14 | 5.10 | – | – | – | –
2 | COc1cc(/C=C/C(=O)/C=C/c2ccc(O)c(OC)c2)ccc1O | 6.92 | 5.82 | 5.74 | 5.90 | 5.66 | 5.64 | 7.05 | 6.08 | 5.70 | 4.67 | 4.25 | 4.29 | 8540 mg/kg
3 | COc1cc(/C=C/C(=O)/C=C/c2ccc(OC(C)=O)c(OC)c2)ccc1OC(C)=O | 5.96 | 5.77 | 5.85 | 6.02 | 5.86 | 5.83 | 5.37 | 5.51 | 6.18 | 3.66 | 3.61 | 3.56 | 3680 mg/kg

The next lines start with results.

Row | pIC50 [2] | pIC50 [5] | pIC50 [6] | pIC50 [7] | pIC50 [8] | pIC50 [9] | Compound | pIC50 [1] | pIC50 [3] | pIC50 [4] | pIC50 [10] | pIC50 [11] | pIC50 [12] | LD50 at 336 h [13]
4 | 5.28 | 5.16 | 5.12 | 5.37 | 3.94 | 5.47 | COc1cc(/C=C/C(/C=C/c2ccc(O)c(OC)c2)=C(C#N)C#N)ccc1O | 5.48 | 5.53 | 5.15 | – | – | – | –
5 | 5.70 | 5.73 | 5.74 | 5.63 | 5.63 | 5.61 | COc1ccc(/C=C/C(=O)/C=C/c2ccc(OC)c(OC)c2)cc1OC | 5.67 | 5.63 | 5.47 | – | – | – | –

Reference: ChEMBL document CHEMBL1221338, “New antitumoral agents I: In vitro anticancer activity and in vivo acute toxicity of synthetic 1,5-bis(4-hydroxy-3-methoxyphenyl)-1,4-pentadien-3-one and derivatives” (Bioorg Med Chem, 2010)
